Experimental data as given in ChEMBL document CHEMBL1800065, “Enhanced stability and intracellular accumulation of quercetin by protection of the chemically or metabolically susceptible hydroxyl groups with a pivaloxymethyl (POM) promoiety” (J Med Chem, 2010).
Values after ≈ are worked out from the molar mass of the structure shown. Active and inactive are the calls of the source. The rule behind the calls is not given here.

Legend:
HCT-116 [1] = experiment: Cellular uptake in human HCT116 cells assessed a bright fluorescence light at 5 uM after 1 hr by fluorescence microscopic analysis; format: ADME, cell-based; conditions: hct-116, 1 h
[2] = Aqueous solubility of the compound in PBS assessed as forward light scattering by compound by microplate neplhelometric analysis; format: physicochemical
In short: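 Nephelometric solubility. DMSO stocks diluted in PBS (pH 7.4), 1% DMSO final, to 5–500 μM. Forward light scattering read in microplates to find the highest concentration free of scatter.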

HCT-116 [3] = experiment: Cellular uptake in human HCT116 cells assessed a bright fluorescence light at 5 uM after 12 hrs by fluorescence microscopic analysis; format: ADME, cell-based; conditions: hct-116, 12 h
DU-145 = experiment: Antiproliferative activity against human DU145 cells after 24 hrs by MTT assay; format: functional, cell-based; conditions: DU-145, 24 h
In short: (§1)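 Cells seeded at 5 × 10³ per well in complete DMEM and grown 1 day at 37 °C, 5% CO₂. Compounds in DMSO diluted to 0.1–50 μM in medium, no ascorbic acid added. […] Each experiment run in triplicate and repeated three times.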

Huh-7 [4] = experiment: Cellular uptake in human HuH7 cells assessed as compound remaining in cell lysate at 10 uM after 1 hr by HPLC-mass spectrophotometric analysis; format: ADME, cell-based; conditions: huh-7, 1 h
MCF7 [5] = experiment: Antiproliferative activity against human MCF7 cells after 24 hrs by MTT assay; format: functional, cell-based; conditions: MCF7, 24 h; in short: as §1
HCT-116 [6] = experiment: Antiproliferative activity against human HCT116 cells after 24 hrs by MTT assay in presence of antioxidative stabilizer ascorbic acid; format: functional, cell-based
In short: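 HCT116 cells seeded at 5 × 10³ cells/well in complete DMEM and grown 1 day (37 °C, 5% CO₂). Compounds were dissolved in DMSO and diluted to 0.1–50 μM in medium containing ascorbic acid. Viability read by MTT after 24 h; triplicate wells, three independent repeats.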

[7] = Chemical stability of the compound in PBS buffer at pH 7.4 assessed as half life by HPLC analysis; format: physicochemical
In short: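 Compound at 50 μM in PBS pH 7.4 at 37 °C, no stabilizer. Aliquots taken at 0–360 min and analysed by C-18 reverse-phase HPLC with UV detection at 340 nm and an acetonitrile/0.1% formic acid gradient. Half-life derived from the time course.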

MCF7 [8] = experiment: Cellular uptake in human MCF7 cells assessed as compound remaining in cell lysates at 10 uM after 12 hr by HPLC-mass spectrophotometric analysis; format: ADME, cell-based, Lysate; conditions: mcf7, 12 h
In short: (§2)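 Cells (MCF-7 or Huh-7) seeded at 10⁵ cells/well and grown 24 h (37 °C, 5% CO₂), then exposed to 10 μM compound. Media and washed, trypsinised, sonicated and filtered lysates analysed by HPLC at 1 and 12 h. Peaks collected and identified by MALDI-TOF MS; content given as percentage of integrated HPLC peak area.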

HS27 = experiment: Antiproliferative activity against human HS27 cells after 24 hrs by MTT assay; format: cell-based; conditions: HS27, 24 h; in short: as §1
[9] = Solubility of the compound in cell-free DMEM media assessed as forward light scattering by compound by microplate neplhelometric analysis in presence of FBS; format: physicochemical; conditions: cell-free DMEM medium with FBS
In short: (§3)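 Stocks in DMSO diluted to final 5–500 μM in DMEM, with or without FBS, at 1% DMSO. Forward light scattering measured by laser microplate nephelometry; solubility limit taken from the onset of scattering.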

[10] = Chemical stability of the compound in buffer at pH 2 assessed as half life by HPLC analysis; format: physicochemical
In short: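 Compound incubated in pH 2.0 buffer without antioxidant stabiliser. Remaining parent followed by HPLC to derive the half-life.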

MCF7 [11] = experiment: Cellular uptake in human MCF7 cells assessed as compound remaining in culture media at 10 uM after 1 hr by HPLC-mass spectrophotometric analysis; format: ADME, cell-based; conditions: mcf7, 1 h; in short: as §2
[12] = Solubility of the compound in DMEM media assessed as forward light scattering by compound by microplate neplhelometric analysis; format: physicochemical; conditions: DMEM medium; in short: as §3
MCF7 [13] = experiment: Cell cycle arrest in human MCF7 cells assessed as decrease in accumulation at G0/G1 phase at 30 uM after 12 hrs by propidium iodide staining based flow cytometric analysis relative to quercetin; format: functional; design: scale not given: the % may be the effect or the level left
In short: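 MCF-7 cells seeded in 35 mm dishes at 10⁵ cells and grown 12 h at 37 °C, 5% CO₂. Treated 12 h with conjugate at 30 μM, quercetin or 1% DMSO control. Propidium iodide staining, flow cytometry, percentage of cells in each phase.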

[14] = Chemical stability of the compound in cell-free DMEM culture media assessed as half life by HPLC analysis in presence of FBS; format: physicochemical; conditions: cell-free DMEM culture medium with FBS
In short: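 50 μM in FBS-supplemented DMEM, diluted from 10 mM DMSO stock, no ascorbic acid, cell-free, 37 °C and 5% CO₂. Media sampled at time points up to 24 h and stored at −80 °C. Half-life determined by HPLC.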

MCF7 [15] = experiment: Cell cycle arrest in human MCF7 cells assessed as increase in apoptotic cells in sub-G1 phase at 30 uM after 14 hrs by propidium iodide staining based flow cytometric analysis relative to quercetin; format: functional
HCT-116 [16] = experiment: Antiproliferative activity against human HCT116 cells after 24 hrs by MTT assay; format: functional, cell-based; conditions: HCT-116, 24 h; in short: as §1
MCF7 [17] = experiment: Cell cycle arrest in human MCF7 cells assessed as increase in accumulation at S phase at 30 uM after 14 hrs by propidium iodide staining based flow cytometric analysis relative to quercetin; format: functional
MCF7 [18] = experiment: Cellular uptake in human MCF7 cells assessed as compound remaining in cell lysates at 10 uM after 1 hr by HPLC-mass spectrophotometric analysis; format: ADME, cell-based, Lysate; conditions: mcf7, 1 h; in short: as §2
MCF7 [19] = experiment: Cellular uptake in human MCF7 cells assessed as compound remaining in culture media at 10 uM after 12 hrs by HPLC-mass spectrophotometric analysis; format: ADME, cell-based; conditions: mcf7, 12 h; in short: as §2
Huh-7 [20] = experiment: Cellular uptake in human HuH7 cells assessed as compound remaining in culture media at 10 uM after 1 hrs by HPLC-mass spectrophotometric analysis; format: ADME, cell-based; conditions: huh-7, 1 h
[21] = Permeability of the compound measured on donor plate of PAMPA membrane at 50 uM after 1 hr by HPLC analysis; format: ADME
In short: (§4)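 Precoated PVDF PAMPA plate warmed to room temperature for 30 min. Donor held 50 μM compound in PBS with 5% DMSO; acceptor held PBS. Assembly incubated at room temperature for 1 and 5 h. Donor and acceptor aliquots analysed by HPLC; distribution given as percentage of integrated peak area.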

[22] = Chemical stability of the compound in water assessed as half life by HPLC analysis; format: physicochemical
[23] = Permeability of the compound measured on acceptor plate of PAMPA membrane at 50 uM after 5 hrs by HPLC analysis; format: ADME; in short: as §4
[24] = Permeability of the compound measured on donor plate of PAMPA membrane at 50 uM after 5 hrs by HPLC analysis; format: ADME; in short: as §4
[25] = Permeability of the compound measured on acceptor plate of PAMPA membrane at 50 uM after 1 hr by HPLC analysis; format: ADME; in short: as §4
[26] = Half life in blood of cancer patient at 400 mg/kg, iv by HPLC analysis; format: ADME, organism-based; design: dose 400 mg/kg, route intravenous; conditions: human
HCT-116 [27] = experiment: Cellular uptake in human HCT116 cells assessed a bright fluorescence light at 5 uM after 12 hr by fluorescence microscopic analysis in presence of P-glycoprotein inhibitor verapamil; format: ADME, cell-based; conditions: hct-116, 12 h
HCT-116 [28] = experiment: Cellular uptake in human HCT116 cells assessed a bright fluorescence light at 5 uM after 12 hr by fluorescence microscopic analysis in presence of […]; format: ADME, cell-based; conditions: hct-116, 12 h
Huh-7 [29] = experiment: Cellular uptake in human HuH7 cells assessed as intracellular accumulation at 10 uM after 12 hrs by HPLC-mass spectrophotometric analysis; format: ADME, cell-based; conditions: huh-7, 12 h; in short: as §2
MCF7 [30] = experiment: Cell cycle arrest in human MCF7 cells assessed as increase in accumulation at S phase at 50 uM after 14 hrs by propidium iodide staining based flow cytometric analysis relative to untreated control; format: functional
MCF7 [31] = experiment: Cell cycle arrest in human MCF7 cells assessed as decrease in accumulation at G0/G1 phase at 50 uM after 12 hrs by propidium iodide staining based flow cytometric analysis relative to untreated control; format: functional; design: scale not given: the % may be the effect or the level left
MCF7 [32] = experiment: Cellular uptake in human MCF7 cells assessed as formation of methylated quercetin in cell lysates at 10 uM after 12 hrs by HPLC-mass spectrophotometric analysis; conditions: mcf7, 12 h
MCF7 [33] = experiment: Cellular uptake in human MCF7 cells assessed as formation of quercetin sulphate in cell lysates at 10 uM after 12 hrs by HPLC-mass spectrophotometric analysis; conditions: mcf7, 12 h
Huh-7 [34] = experiment: Cellular uptake in human HuH7 cells assessed as methyl-quercetin accumulation at 10 uM after 12 hrs by HPLC-mass spectrophotometric analysis; format: ADME, cell-based; conditions: huh-7, 12 h; in short: as §2
MCF7 [35] = experiment: Cellular uptake in human MCF7 cells assessed as formation of quercetin glucuronide in cell lysates at 10 uM after 12 hrs by HPLC-mass spectrophotometric analysis; conditions: mcf7, 12 h
Huh-7 [36] = experiment: Cellular uptake in human HuH7 cells assessed as quercetin-sulphate accumulation at 10 uM after 12 hrs by HPLC-mass spectrophotometric analysis; format: ADME, cell-based; conditions: huh-7, 12 h; in short: as §2
MCF7 [37] = experiment: Cellular uptake in human MCF7 cells assessed as formation of oxidised quercetin in cell lysates at 10 uM after 12 hrs by HPLC-mass spectrophotometric analysis; conditions: mcf7, 12 h

Structure (SMILES)	Drug uptake (HCT-116 [1])	solubility kinetic [2]	Drug uptake (HCT-116 [3])	EC50 (DU-145)	EC50 (MCF7 [5])	Activity (HCT-116 [6])	half-life [7]	Drug uptake (MCF7 [8])	EC50 (HS27)	solubility kinetic [9]	half-life [10]	Drug uptake (MCF7 [11])	solubility kinetic [12]	half-life [14]	EC50 (HCT-116 [16])	Drug uptake (MCF7 [18])	permeability [21]	permeability [23]	permeability [24]	permeability [25]	further results
CC(C)(C)C(=O)OCOc1cc(O)c2c(=O)c(O)c(-c3ccc(O)c(O)c3)oc2c1	Active	5 µM (≈ 2.08 µg/mL)	Active	10 µM	20 µM	Active	> 72 h	4%	> 100 µM	200 µM	7 h	62%	50 µM (≈ 20.8 µg/mL)	4 h	36 µM	21%	–	–	–	–	Drug uptake (Huh-7 [4]): Active; Activity (MCF7 [13]): 10%; Activity (MCF7 [15]): Active; Activity (MCF7 [17]): 120%; Drug uptake (MCF7 [19]): 12%; Drug uptake (Huh-7 [20]): Active
O=C(O)CNC(=O)Oc1cc(-c2oc3cc(O)cc(O)c3c(=O)c2O)ccc1O [QC-12]	–	> 400 µM	–	–	–	–	10 h	–	–	> 400 µM	3 h	–	> 400 µM	0.8 h	–	–	6%	40%	18%	55%	half-life [22]: 16.9 h; half-life [26]: 0.39 h
CC(C)(C)C(=O)OCOc1c(-c2ccc(O)c(O)c2)oc2cc(O)cc(O)c2c1=O	Not Active	100 µM (≈ 41.6 µg/mL)	Not Active	> 100 µM	> 100 µM	–	> 72 h	–	> 100 µM	> 400 µM	20 h	–	100 µM (≈ 41.6 µg/mL)	52 h	> 100 µM	–	87%	0%	74%	0%	Drug uptake (HCT-116 [27]): Not Active; Drug uptake (HCT-116 [28]): Not Active
O=c1c(O)c(-c2ccc(O)c(O)c2)oc2cc(O)cc(O)c12 [QUERCETIN]	Active	100 µM (≈ 30.2 µg/mL)	Not Active	> 100 µM	> 100 µM	inactive	10 h	17%	> 100 µM	–	7 h	5%	–	< 0.5 h	> 100 µM	7%	45%	6%	8%	16%	Drug uptake (Huh-7 [29]): Not Active; Activity (MCF7 [30]): 78%; Activity (MCF7 [31]): 21%; Drug uptake (MCF7 [32]): Active; Drug uptake (MCF7 [33]): Active; Drug uptake (Huh-7 [34]): < 5%; Drug uptake (MCF7 [35]): Active; Drug uptake (Huh-7 [36]): < 5%; Drug uptake (MCF7 [37]): Active; Drug uptake (MCF7 [19]): 5%
